Screening results deposited in PubChem BioAssay by several laboratories.
Vif inh: HIV Vif self-association inhibitors, primary screen, imaging, HEK293T, single point; HEK293T cells, Vif self-association by quenched fluorescence, 24 h; inhibition, % at 7.49 µM; hit rate 0.35% among 340,000; in the data active means inhibition above about 50%, passing the limit was not always enough; inconclusive means no clear call, values can overlap the other calls; inactive means below about 31%
DSG3 Ab inh: inhibitors of pemphigus antibody binding to DSG3, primary screen, biochemical, bead-based, flow cytometry, scFv-GFP; Desmoglein-3 (Homo sapiens), P32926; AID 588358, 2011; binding (percent of control), % at 10 µM; DSG3-coupled beads, scFv-anti-DSG3-GFP binding; active compounds read low; hit rate 0.48% among 310,000;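 active means binding more than 3 SD below its plate's average and above zero; inconclusive means below that plate limit but binding exactly zero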;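 further: hits lower antibody fragment binding to DSG3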
Target sequence (P32926 whole entry, looked up, the tested form may be a part): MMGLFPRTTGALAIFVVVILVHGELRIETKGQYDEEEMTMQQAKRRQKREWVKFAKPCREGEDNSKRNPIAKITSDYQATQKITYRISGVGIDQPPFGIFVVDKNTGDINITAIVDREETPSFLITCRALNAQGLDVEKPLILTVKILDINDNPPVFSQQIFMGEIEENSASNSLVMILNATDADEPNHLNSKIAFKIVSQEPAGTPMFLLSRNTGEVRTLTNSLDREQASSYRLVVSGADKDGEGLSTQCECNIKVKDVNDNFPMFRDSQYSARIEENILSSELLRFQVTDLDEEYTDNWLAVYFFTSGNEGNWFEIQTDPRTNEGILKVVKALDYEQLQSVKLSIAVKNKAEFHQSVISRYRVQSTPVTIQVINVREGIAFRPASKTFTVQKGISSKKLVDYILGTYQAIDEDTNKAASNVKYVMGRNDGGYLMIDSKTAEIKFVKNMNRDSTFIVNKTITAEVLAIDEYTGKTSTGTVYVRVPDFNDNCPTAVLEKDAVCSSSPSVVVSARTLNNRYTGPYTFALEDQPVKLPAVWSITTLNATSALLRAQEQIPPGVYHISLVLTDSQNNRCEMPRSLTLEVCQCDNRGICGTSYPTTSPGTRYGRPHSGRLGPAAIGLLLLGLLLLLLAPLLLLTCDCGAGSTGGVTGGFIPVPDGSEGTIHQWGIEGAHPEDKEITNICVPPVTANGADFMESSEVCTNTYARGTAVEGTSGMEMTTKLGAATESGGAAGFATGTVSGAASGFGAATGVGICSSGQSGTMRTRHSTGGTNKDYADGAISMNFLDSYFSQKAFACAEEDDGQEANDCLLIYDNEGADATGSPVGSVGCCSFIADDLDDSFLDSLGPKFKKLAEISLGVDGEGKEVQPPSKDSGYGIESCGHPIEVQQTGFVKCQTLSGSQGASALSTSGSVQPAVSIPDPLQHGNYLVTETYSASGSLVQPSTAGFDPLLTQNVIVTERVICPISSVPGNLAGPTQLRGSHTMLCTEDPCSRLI
Myeloid diff 2: induction of myeloid progenitor differentiation, primary screen, cell-based, flow cytometry, MLPCN library; calls only at 10 µM; ER-HoxA9 myeloid progenitors, lysozyme-GFP differentiation; hit rate 1% among 360,000;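 active means normalized GFP-positive differentiation at or above the plate's own cutoff, the solvent-only control mean plus 3 SD; inconclusive means no clear call, values can overlap the other calls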;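 further: cells exposed to compound for four days before flow analysis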
T cell modulator: modulators of CD8 T cell-vesicle binding, primary screen, mouse 2C CD8+ T cells, flow cytometry; response (vesicle binding), % at 7 µM; hit rate 0.068% among 330,000; 2C CD8+ T cell-vesicle binding; active compounds read low;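 active means response, share of CD8 T cells binding vesicles, and their 90th percentile fluorescence all below set limits, cut at about 80% in these data, passing the limit was not always enough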;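 further: values below 100% mean blocked vesicle binding to the CD8+ T cells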
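Material: 2C TCR transgenic mouse naive CD8+ T cells, MACS-purified. Also added: QL9-charged Drosophila Ld/ICAM-1/B7-1 vesicles. Timing: binding 1.5 h at 37 °C. Measured by: high-throughput flow cytometry with anti-B7-1 and anti-CD8 staining. Read-out: percent CD8+ FL2 mean versus row control. Controls: Unloaded micro-vesicles (low), QL9 vesicles with 0.7% DMSO (high).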
Myeloid diff CP1: inducers of myeloid progenitor differentiation, confirmation, cell-based, GFP/Mac1 flow cytometry, cherry pick 01; ER-HoxA9 myeloid progenitors, GFP/Mac1 double-positive flow; shares compounds with Myeloid diff 2; AID 651706, 2012; hit rate 2% among 2,300; calls only;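 active means share of green or green-and-red cells above 9 and 9% in run 1 or 4 and 3% in run 2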
GFP autofluor: compound fluorescence in myeloid differentiation counter-screen; shares compounds with Myeloid diff 2; ER-HoxA9 myeloid progenitors, no estrogen, GFP autofluorescence flow cytometry; vehicle wells 0%, positive control 100%; fluorescence response, % (test concentration not listed); hit rate 7.4% among 2,300; AID 651707;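 active means over 5% cells positive for green fluorescent reporter, or over 2% positive for both it and APC stain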;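 further: range taken on the double positive population between DMSO and positive control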
Numbers without * were called inactive; i = inactive; ? = inconclusive; . = no result given; + = active, no number. This is a sample that favours compounds with a hit; in the whole collection about 1.7% have one here.

SMILES	Vif inh	DSG3 Ab inh	Myeloid diff 2	T cell modulator	Myeloid diff CP1	GFP autofluor
Cc1ccc2nc(NC(=O)CSCC(=O)OCC(=O)c3ccccc3)sc2c1	2	95	+	223	i	0
COc1ccc(-c2csc3ncn(-c4ccccc4OC)c(=O)c23)cc1OC	-3	105	+	93	i	0
Cc1cccc(-c2nnc(SCC#N)n2C)c1	-30	107	i	132	.	.
CN(C)c1ccc(/C=C2\C(=N)N3N=C(CC(=O)N4CCCC4)SC3=NC2=O)cc1Br	-2	96	i	174	.	.
Cc1cccc(N2CCN(S(=O)(=O)c3c(C)[nH]c(=O)[nH]c3=O)CC2)c1C	-2	122	i	i	i	0
CCn1c(-c2ccccc2Cl)nn(CC(=O)NCCc2ccccc2)c1=S	1	97	i	199	.	.
COc1ccc2c(c1OC)C(=O)N(c1ccc3c(c1)CCC3)C2=O	38	89	i	353	i	0
CS(=O)(=O)Nc1cccc(C2=NN(S(=O)(=O)c3ccccc3)C(c3ccco3)C2)c1 (configuration not stated)	-7	102	i	272	.	.
CC(=O)c1ccc(NC(=O)CSc2nnc(NC(=O)c3ccco3)s2)cc1	-5	111	i	803	.	.
O=C1c2ccccc2C(=O)C2OC12 (configuration not stated)	.	.	.	129	.	.
O=C(CC1C(=O)NCCN1Cc1cccc(Oc2ccccc2)c1)NCCc1ccccn1 (configuration not stated)	-2	100	+	319	i	0
CSc1sccc1/C=N/O	-8	109	i	578	.	.
OC[C@H]1O[C@@H](n2cnc3c(NCc4ccco4)ncnc32)[C@H](O)[C@@H]1O	6	.	?	.	.	.
COc1ccc(-c2ccc(N)cn2)cn1	-6	102	i	340	.	.
O=S(=O)(NCc1ccncc1)c1ccc(F)c(F)c1	-31	102	i	.	i	0
Cc1ccc(N)c(C(O)(C(F)(F)F)C(F)(F)F)c1	3	106	i	488	.	.
O=C(CN1C(=O)S/C(=C\c2ccc(O)cc2)C1=O)c1ccccc1	-2	105	i	470	i	2
Cc1[nH]c2ccccc2c1CC#N	0	116	i	772	.	.
O=C(Nc1ccc(N2CCCC2)cc1)c1ccc(Cl)cc1Cl	-5	103	i	213	.	.
CC1Cc2ccccc2N1C(=O)c1ccnc(C(C)(C)C)c1 (configuration not stated)	-10	97	+	452	i	0
COc1ccccc1NS(=O)(=O)c1cc(NC(=O)c2cccs2)ccc1N1CCCCC1	1	102	+	375	i	0
CN(C(=O)CSc1nnc(-c2ccco2)n1Cc1ccccc1)C1CCS(=O)(=O)C1 (configuration not stated)	-8	114	i	496	.	.
COc1ccc(CN(C)c2ccc(S(=O)(=O)N3CCN(C)CC3)cc2[N+](=O)[O-])cc1OC	-36	99	i	928	i	1
CC1(C(=O)NS(=O)(=O)Cc2ccccc2)CCN1C(=O)Cc1ccccc1Cl (configuration not stated)	-2	.	i	.	.	.
COc1cccc(-c2nc(CS(=O)CC(=O)NC3CCCC3)c(C)o2)c1 (configuration not stated)	-5	102	i	395	.	.
CC(=O)Nc1ccc(NC(=O)C(C)O/N=C/c2cccc([N+](=O)[O-])c2)cc1 (configuration not stated)	-11	102	i	323	i	0
CC(=O)Oc1c(-c2ccc(Br)o2)oc2ccccc2c1=O	-4	114	i	147	i	1
COc1ccc(C(=O)NCc2ccc3c(c2)OCO3)cc1S(=O)(=O)N1CCCC1	14	115	i	417	.	.
